From ChEMBL document CHEMBL1641600, “Novel bifunctional alkylating agents, 5,10-dihydropyrrolo[1,2-b]isoquinoline derivatives, synthesis and biological activity” (Bioorg Med Chem, 2011)
pIC50: −log10 of the molar value.

Legend:
CCRF-CEM [1] = assay: Cytotoxicity against vinblastine-resistant human CCRF-CEM cells after 72 hrs by XTT assay; assay type: functional, cell-based
Outline: (§1)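 Leukemic CCRF-CEM and its Taxol- and vinblastine-resistant sublines exposed 72 h to six or seven drug concentrations. XTT with phenazine methosulfate added for 6 h at 37 °C; absorbance read at 450 and 630 nm. IC50 obtained from dose-effect data by the median-effect principle.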

CCRF-CEM [2] = assay: Cytotoxicity against Taxol-resistant human CCRF-CEM cells after 72 hrs by XTT assay; assay type: functional, cell-based; outline: as §1
CCRF-CEM [3] = assay: Cytotoxicity against human CCRF-CEM cells after 72 hrs by XTT assay; assay type: functional, cell-based; outline: as §1
CCRF-CEM [4] = assay: Ratio of IC50 for Taxol-resistant human CCRF-CEM cells to IC50 for human CCRF-CEM cells
[5] = Cytotoxicity against human OECM1 cells after 72 hrs by Alamar blue assay; assay type: functional, cell-based; conditions: OECM1, 72 h
Outline: (§2)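 H1299, PC3, OECM1 and U87 cells exposed 72 h to six or seven drug concentrations. Alamar blue added for 6 h at 37 °C; absorbance read at 570 and 600 nm. IC50 obtained from dose-effect data by the median-effect principle.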

[6] = Cytotoxicity against human U87 cells after 72 hrs by Alamar blue assay; assay type: functional, cell-based, U-87MG ATCC; conditions: U-87 MG; outline: as §2
[7] = Cytotoxicity against human H1299 cells after 72 hrs by Alamar blue assay; assay type: functional, cell-based; conditions: NCI-H1299, 72 h; outline: as §2
PC-3 = assay: Cytotoxicity against human PC3 cells after 72 hrs by Alamar blue assay; assay type: functional, cell-based; conditions: PC-3, 72 h; outline: as §2
MX1 = assay: Cytotoxicity against human MX1 cells after 72 hrs by SRB assay; assay type: functional, cell-based; conditions: MX1, 72 h
Outline: (§3)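 MX-1 breast and HCT-116 colon carcinoma cells exposed 72 h to six or seven drug concentrations. Growth measured by SRB assay with microplate absorbance. IC50 obtained from dose-effect data by the median-effect principle.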

HCT-116 = assay: Cytotoxicity against human HCT116 cells after 72 hrs by SRB assay; assay type: functional, cell-based; conditions: HCT-116, 72 h; outline: as §3

Row | Structure (SMILES) | pIC50 (CCRF-CEM [1]) | pIC50 (CCRF-CEM [2]) | pIC50 (CCRF-CEM [3]) | Ratio IC50 (CCRF-CEM [4]) | pIC50 [5] | pIC50 [6] | pIC50 [7] | pIC50 (PC-3) | pIC50 (MX1) | pIC50 (HCT-116)
1 | COc1ccc(-c2c(COC(=O)NC(C)C)c(COC(=O)NC(C)C)c3n2Cc2ccccc2C3)cc1OC | 6.11 | 6.22 | 5.89 | 0.46 | – | – | – | – | – | –
2 | CCNC(=O)OCc1c(COC(=O)NCC)c(-c2ccc(F)cc2)n2c1Cc1ccccc1C2 | 6.24 | 6.37 | 6.51 | 1.39 | 4.90 | 4.55 | 5.40 | 5.02 | 5.82 | 6.10
3 | CC(C)NC(=O)OCc1c(COC(=O)NC(C)C)c(-c2ccc(F)c(F)c2)n2c1Cc1ccccc1C2 | 6.21 | 6.11 | 5.88 | 0.58 | – | – | – | – | – | –
4 | CC(C)NC(=O)OCc1c(COC(=O)NC(C)C)c(-c2ccccc2)n2c1Cc1ccccc1C2 | 6.60 | 6.64 | 6.35 | 0.5 | – | – | – | – | – | –
5 | CCNC(=O)OCc1c(COC(=O)NCC)c(-c2ccc(Cl)cc2)n2c1Cc1ccccc1C2 | 6.24 | 6.46 | 6.23 | 0.59 | 4.60 | 4.47 | 4.43 | 4.96 | 5.77 | 6.21
6 | CNC(=O)OCc1c(COC(=O)NC)c(-c2ccc(F)c(F)c2)n2c1Cc1ccccc1C2 | 6.33 | 6.35 | 6.31 | 0.91 | – | – | – | – | 5.56 | 6.44
7 | CCc1c(COC(=O)NC(C)C)c(COC(=O)NC(C)C)c2n1Cc1ccccc1C2 | 6.74 | 6.49 | 6.24 | 0.56 | – | – | – | – | – | –
8 | CCNC(=O)OCc1c(COC(=O)NCC)c(-c2ccc(Cl)c(Cl)c2)n2c1Cc1ccccc1C2 | 5.92 | 6.05 | 5.63 | 0.38 | – | – | – | – | – | –
9 | CCNC(=O)OCc1c(COC(=O)NCC)c2n(c1C)Cc1ccccc1C2 | 6.92 | 6.96 | 6.62 | 0.48 | 4.95 | 4.86 | 4.71 | 4.81 | 5.64 | 6.05
10 | CNC(=O)OCc1c(COC(=O)NC)c(-c2ccc(OC)cc2)n2c1Cc1ccccc1C2 | 7.05 | 6.89 | 6.74 | 0.72 | – | – | – | – | 5.88 | 5.97
11 | CCNC(=O)OCc1c(COC(=O)NCC)c2n(c1CC)Cc1ccccc1C2 | 6.62 | 6.68 | 6.36 | 0.48 | – | – | – | – | – | –
12 | OCc1c(CO)c(-c2ccc(Cl)c(Cl)c2)n2c1Cc1ccccc1C2 | 5.19 | 5.32 | 5.07 | 0.57 | – | – | – | – | – | –
13 | CC(C)NC(=O)OCc1c(COC(=O)NC(C)C)c(-c2ccc(Cl)cc2)n2c1Cc1ccccc1C2 | 6.24 | 6.20 | 6.27 | 1.16 | 4.58 | 4.64 | 4.60 | 5.00 | 5.77 | 6.16
14 | OCc1c(CO)c(-c2ccc(F)c(F)c2)n2c1Cc1ccccc1C2 | 6.02 | 5.90 | 5.94 | 1.11 | – | – | – | – | 5.16 | 5.49
15 | COc1cc(-c2c(COC(=O)NC(C)C)c(COC(=O)NC(C)C)c3n2Cc2ccccc2C3)cc(OC)c1OC | 5.85 | 5.92 | 6.05 | 1.35 | – | – | – | – | – | –
16 | OCc1c(CO)c(-c2ccc(F)cc2)n2c1Cc1ccccc1C2 | 6.31 | 6.06 | 6.29 | 1.72 | 5.16 | 4.63 | 5.06 | 5.23 | 5.40 | 5.61
17 | CCNC(=O)OCc1c(COC(=O)NCC)c(-c2cc(OC)c(OC)c(OC)c2)n2c1Cc1ccccc1C2 | 5.50 | 5.67 | 5.85 | 1.52 | – | – | – | – | – | –
18 | CCNC(=O)OCc1c(COC(=O)NCC)c(-c2ccccc2)n2c1Cc1ccccc1C2 | 6.64 | 6.59 | 6.59 | 1.01 | – | – | – | – | – | –

Row | Structure (SMILES) | pIC50 (CCRF-CEM [1]) | pIC50 (CCRF-CEM [2]) | pIC50 (CCRF-CEM [3]) | Ratio IC50 (CCRF-CEM [4]) | pIC50 [5] | pIC50 [6] | pIC50 [7] | pIC50 (PC-3) | pIC50 (MX1) | pIC50 (HCT-116)
19 | CC(C)NC(=O)OCc1c(COC(=O)NC(C)C)c(-c2ccc(Cl)c(Cl)c2)n2c1Cc1ccccc1C2 | 5.87 | 5.61 | 5.45 | 0.69 | – | – | – | – | – | –
20 | CNC(=O)OCc1c(COC(=O)NC)c2n(c1C)Cc1ccccc1C2 | 7.10 | 6.96 | 6.89 | 0.86 | – | – | – | – | 5.77 | 5.93
21 | COc1ccc(-c2c(CO)c(CO)c3n2Cc2ccccc2C3)cc1OC | 6.21 | 6.12 | 5.96 | 0.69 | – | – | – | – | – | –
22 | CC[C@]1(O)C[C@@H]2CN(CCc3c([nH]c4ccccc34)[C@@](C(=O)OC)(c3cc4c(cc3OC)N(C)[C@H]3[C@@](O)(C(=O)OC)[C@H](OC(C)=O)[C@]5(CC)C=CCN6CC[C@]43[C@@H]65)C2)C1 [VINBLASTINE] | – | – | – | 106.2 | – | – | – | – | – | –
23 | COc1ccc(-c2c(COC(=O)NC(C)C)c(COC(=O)NC(C)C)c3n2Cc2ccccc2C3)cc1 | 6.80 | 6.72 | 6.47 | 0.56 | 5.05 | 4.68 | 4.88 | 5.17 | 6.01 | 6.01
24 | CCc1c(CO)c(CO)c2n1Cc1ccccc1C2 | 6.72 | 6.68 | 6.74 | 1.15 | – | – | – | – | – | –
25 | CCNC(=O)OCc1c(COC(=O)NCC)c(-c2ccc(OC)c(OC)c2)n2c1Cc1ccccc1C2 | 6.19 | 6.09 | 5.97 | 0.75 | – | – | – | – | – | –
26 | Cc1c(COC(=O)NC(C)C)c(COC(=O)NC(C)C)c2n1Cc1ccccc1C2 | 6.85 | 6.64 | 6.57 | 0.84 | 4.93 | 4.57 | 5.01 | 4.77 | 5.89 | 5.86
27 | CCNC(=O)OCc1c(COC(=O)NCC)c(-c2ccc(F)c(F)c2)n2c1Cc1ccccc1C2 | 6.17 | 5.90 | 5.68 | 0.6 | – | – | – | – | – | –
28 | COc1ccc(-c2c(CO)c(CO)c3n2Cc2ccccc2C3)cc1 | 6.96 | 6.60 | 6.64 | 1.02 | 5.21 | 4.98 | 4.86 | 4.96 | 5.70 | 5.95
29 | OCc1c(CO)c(-c2ccc(Cl)cc2)n2c1Cc1ccccc1C2 | 6.14 | 6.11 | 6.22 | 1.28 | 4.92 | 4.57 | 4.61 | 5.01 | 5.48 | 5.51
30 | CNC(=O)OCc1c(COC(=O)NC)c(-c2ccc(Cl)cc2)n2c1Cc1ccccc1C2 | 6.80 | 6.66 | 6.72 | 1.18 | – | – | – | – | 5.93 | 7.40
31 | CC(C)NC(=O)OCc1c(COC(=O)NC(C)C)c(-c2ccc(F)cc2)n2c1Cc1ccccc1C2 | 6.64 | 6.64 | 6.12 | 0.3 | 4.96 | 4.43 | 5.09 | 4.91 | 5.93 | 6.20
32 | CC(=O)O[C@H]1C(=O)[C@@]2(C)[C@H]([C@H](OC(=O)c3ccccc3)[C@]3(O)C[C@H](OC(=O)[C@H](O)[C@@H](NC(=O)c4ccccc4)c4ccccc4)C(C)=C1C3(C)C)[C@]1(OC(C)=O)CO[C@@H]1C[C@@H]2O [PACLITAXEL] | – | – | – | 330 | – | – | – | – | – | –
33 | OCc1c(CO)c(-c2ccccc2)n2c1Cc1ccccc1C2 | 6.54 | 6.30 | 6.29 | 0.99 | – | – | – | – | – | –
34 | CCNC(=O)OCc1c(COC(=O)NCC)c(-c2ccc(OC)cc2)n2c1Cc1ccccc1C2 | 6.46 | 6.66 | 6.43 | 0.58 | 4.98 | 4.77 | 4.56 | 4.73 | 5.90 | 6.12
35 | COc1cc(-c2c(CO)c(CO)c3n2Cc2ccccc2C3)cc(OC)c1OC | 5.56 | 5.54 | 5.71 | 1.45 | – | – | – | – | – | –
